# Reference: PubChem BioAssay
# Active and inactive are the calls of the source.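 How the source made its calls, unless noted: active means viability at or below 10% of carrier control in both of two separate runs; inconclusive means viability at or below 10% in only one of the two runs; inactive means the rest.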
# Experiments:
# [1] = Her2 expression decrease, cell viability multiplex – SKBR3 breast tumor cells, AlphaScreen, ATP viability, primary screen (AID 461;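 active means Her2 level under about 52% in both replicate screens, with viability over 70% of control, limit read from the data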;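 on Her2 level: lower value means less Her2 protein in the cells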;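 on viability: percent of carrier control wells set as 100% viability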); details: SKBR3 Her2 protein level, 18-24 h, measured here: SKBR3 viability, ATP luminescence, at 10 µM
# [2] = target: Receptor tyrosine-protein kinase erbB-2 (Homo sapiens) (UniProt P04626); assay: as above; details: 18-24 h, at 10 µM, stronger effect = lower value
# [3] = reduced viability of SK-BR-3 breast cancer cells – cell-based, 24 h, human, pilot screen (AID 572); details: SK-BR-3 viability, CellTiter-Glo luminescence, at 10 µM, stronger effect = lower value;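 further: compound exposure lasted between 18 and 24 h rather than exactly 24 h; 100% = carrier-treated control wells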
# [4] = HUVEC growth inhibition – cell-based, human, primary screen (AID 575;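 active means viability at or below 30% in both replicate assays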;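 further: 100% = median of untreated cell wells with 0.1% DMSO on each plate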); details: HUVEC proliferation, CellTiter-Glo luminescence, 72 h; at 10 µM; stronger effect = lower value
# Method in brief: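 Test system: HUVEC primary cells. Quantity: 1250 endothelial cells in each well. Dosing: single-point 10 µM, DMSO 0.1% final. Incubation: 72 h treatment at 37 °C. Measured by: CTG luminescence. Control set: DMSO cell controls and MePR drug controls. Plate: collagen-coated 384-well format.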
# [5] = H69AR cell proliferation blockers – human, duplicate replicates, primary screen (AID 580;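 active means viability at or under a set limit in both replicates, limit being median viability minus 3 SD, cut at about 48% in these data, passing the limit was not always enough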;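 further: 100% = mean luminescence of untreated wells and 0% = no signal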); details: H69AR lung tumor cells viability, ATP luminescence, 72 h; at 10 µM; stronger effect = lower value
# [6] = MRP1 drug-resistance reversers in H69AR cells – cell-based, doxorubicin co-treatment, pilot screen (AID 601;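 active means viability loss from added drug above about 55%, and viability with drug at most 40%, in both replicates, limit read from the data, passing the limit was not always enough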); details: CellTiter-Glo, 72 h, at 10 µM; for differential viability (reversal): stronger effect = higher value
# [7] = yeast transport mutant growth inhibition pilot in 384-well plates, post-Golgi transport modulator project (AID 636; in the data active means inhibition above about 31%); details: absorbance 615 nm, about 18 h, stronger effect = higher value
# [8] = growth suppression of yeast trafficking mutant, preliminary HTS, modulators of trafficking downstream of Golgi apparatus project, 1536-format plate, OD 615 nm (AID 637; in the data active means inhibition above about 30%); details: yeast transport mutant growth, absorbance 615 nm, 18 h; stronger effect = higher value
# [9] = H69AR cells + 2 uM doxorubicin, measured here: viability with 2 uM doxorubicin, stronger effect = lower value
# [10] = H69AR cells, compound alone cytotoxicity
# Receptor tyrosine-protein kinase erbB-2 (Homo sapiens), sequence (P04626 whole entry, looked up): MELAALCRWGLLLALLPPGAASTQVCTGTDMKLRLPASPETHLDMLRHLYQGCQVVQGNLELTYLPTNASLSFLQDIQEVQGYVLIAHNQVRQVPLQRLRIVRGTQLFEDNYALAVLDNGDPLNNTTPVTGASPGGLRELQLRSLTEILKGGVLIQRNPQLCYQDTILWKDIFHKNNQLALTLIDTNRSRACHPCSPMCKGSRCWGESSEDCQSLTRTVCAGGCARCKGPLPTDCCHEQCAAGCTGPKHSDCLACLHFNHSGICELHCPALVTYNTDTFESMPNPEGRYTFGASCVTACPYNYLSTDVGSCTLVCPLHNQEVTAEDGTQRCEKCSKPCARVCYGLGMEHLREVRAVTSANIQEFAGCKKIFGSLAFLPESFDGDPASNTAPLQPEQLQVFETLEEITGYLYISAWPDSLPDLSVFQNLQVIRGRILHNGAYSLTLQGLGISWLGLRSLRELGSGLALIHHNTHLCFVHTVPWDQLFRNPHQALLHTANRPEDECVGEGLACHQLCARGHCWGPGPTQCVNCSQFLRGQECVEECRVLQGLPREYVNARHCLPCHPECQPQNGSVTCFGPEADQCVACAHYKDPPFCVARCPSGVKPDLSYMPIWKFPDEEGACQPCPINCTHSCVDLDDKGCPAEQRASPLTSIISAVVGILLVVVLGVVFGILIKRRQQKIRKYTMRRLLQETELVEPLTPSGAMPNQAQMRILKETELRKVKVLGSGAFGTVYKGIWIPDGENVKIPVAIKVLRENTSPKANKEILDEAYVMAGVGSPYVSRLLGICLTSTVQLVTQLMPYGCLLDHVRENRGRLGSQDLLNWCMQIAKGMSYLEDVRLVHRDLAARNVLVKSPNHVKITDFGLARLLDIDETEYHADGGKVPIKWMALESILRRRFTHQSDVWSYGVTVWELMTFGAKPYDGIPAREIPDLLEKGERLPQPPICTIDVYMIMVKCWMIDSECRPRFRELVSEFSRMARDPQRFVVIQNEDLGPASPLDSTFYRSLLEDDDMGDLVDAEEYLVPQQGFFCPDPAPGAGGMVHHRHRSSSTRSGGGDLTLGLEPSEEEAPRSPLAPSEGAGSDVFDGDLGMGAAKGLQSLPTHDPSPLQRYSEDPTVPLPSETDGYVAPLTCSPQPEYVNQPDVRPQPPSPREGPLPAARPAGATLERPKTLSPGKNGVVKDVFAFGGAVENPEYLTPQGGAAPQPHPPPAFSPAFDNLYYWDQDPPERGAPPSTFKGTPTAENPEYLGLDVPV
Compound,viability [1],Her2 level [2],viability [3],viability [4],viability [5],differential viability (reversal) ([6]; H69AR cells + 2 uM doxorubicin),"viability [6, 9]","viability [6, 10]",inhibition [7],inhibition [8]
Cc1ccc(S(=O)(=O)N2CCC(C(=O)N3CCC[C@H]3C(=O)NCc3ccccc3)CC2)cc1,117%,103% (inactive),117% (inactive),101% (inactive),90.8% (inactive),-5.42% (inactive),96.2%,90.8%,-4.81% (inactive),-0.66% (inactive)
COc1ccc(C(CC(=O)O)NC(=O)c2ccccc2)cc1OC (stereo not given),110%,101% (inactive),110% (inactive),94.6% (inactive),83.6% (inactive),-6.46% (inactive),90.1%,83.6%,0.78% (inactive),-6.33% (inactive)
Cc1ccc(NCC(O)C(O)C(O)CO)cc1C (stereo not given),113%,104% (inactive),113% (inactive),93.4% (inactive),94.3% (inactive),-2.34% (inactive),96.6%,94.3%,-6.93% (inactive),-8.1% (inactive)
CCN1CCN(CCCNC(=O)c2cn(CCOC)c(=O)c3c2c2ccccc2n3C)CC1,121%,122% (inactive),121% (inactive),96.4% (inactive),97.2% (inactive),6.88% (inactive),90.3%,97.2%,-2.11% (inactive),-3.82% (inactive)
COc1ccc(OC)c(S(=O)(=O)N2c3ccccc3CC2C)c1 (stereo not given),82.5%,109% (inactive),82.5% (inactive),77.6% (inactive),89.4% (inactive),-11.7% (inactive),101%,89.4%,-4.86% (inactive),-3.93% (inactive)
Cc1ccc(C)c(-n2c(CNC(=O)c3ccco3)nnc2SCC(=O)Nc2nnc(C)s2)c1,100%,94% (inactive),100% (inactive),104% (inactive),96.6% (inactive),5.91% (inactive),90.7%,96.6%,-5.6% (inactive),3.5% (inactive)
Cc1c(C(=O)OCC(C)C)[nH]c2c1C(=O)CC(c1ccco1)C2 (stereo not given),80.5%,58% (inactive),80.5% (inactive),18.5% (active),24.1% (active),-22.6% (inactive),46.6%,24.1%,-1.2% (inactive),-3.28% (inactive)
O=S(c1ccsc1)c1ccsc1,116%,87% (inactive),116% (inactive),104% (inactive),88.7% (inactive),-4.55% (inactive),93.2%,88.7%,1.6% (inactive),1.29% (inactive)
O=S(=O)(c1ccc2ccccc2c1)N1CCCCC1,102%,82.5% (inactive),102% (inactive),78% (inactive),80.8% (inactive),5.72% (inactive),75.1%,80.8%,-1.95% (inactive),-8.67% (inactive)
O=C(Cn1nc(C(F)(F)F)c2c1CCCC2)NCCN1CCOCC1,110%,89% (inactive),110% (inactive),108% (inactive),91.5% (inactive),4.05% (inactive),87.5%,91.5%,-1.18% (inactive),3.93% (inactive)
CCCCc1cc(=O)oc2cc(C)cc(OC(C)C(=O)O)c12 (stereo not given),116%,115% (inactive),116% (inactive),109% (inactive),104% (inactive),8.19% (inactive),95.8%,104%,-2.3% (inactive),-7.17% (inactive)
CNC(=O)CC(C(=O)O)c1ccc(OCC(C)C)cc1 (stereo not given),90.5%,102% (inactive),90.5% (inactive),84.4% (inactive),93.9% (inactive),4.75% (inactive),89.2%,93.9%,-2.11% (inactive),9.84% (inactive)
CCCCn1nnnc1SCC(=O)N1CCN(C(=O)c2ccco2)CC1,116%,100% (inactive),116% (inactive),111% (inactive),93.6% (inactive),7.26% (inactive),86.3%,93.6%,-6.71% (inactive),1.75% (inactive)
COC(=O)c1cccc(NC(=O)Cc2coc3cc(OC)ccc23)c1,102%,96.5% (inactive),102% (inactive),87.1% (inactive),94.2% (inactive),15.6% (inactive),78.6%,94.2%,3.51% (inactive),-6.19% (inactive)
CCOC(=O)C(CC)Sc1nc2c(c(=O)[nH]c(=O)n2C)n1C/C=C(/C)Cl (stereo not given),97.5%,83% (inactive),97.5% (inactive),89.9% (inactive),84.9% (inactive),20.7% (inactive),64.2%,84.9%,-6.27% (inactive),3.93% (inactive)
Cc1cc(C(=O)NCCCN2CCN(C3CCCCC3)CC2)n(-c2ccccc2)n1,94%,111% (inactive),94% (inactive),111% (inactive),103% (inactive),11.8% (inactive),90.8%,103%,1.73% (inactive),-8.33% (inactive)
CCOc1ccc(CN2CCN(c3cc(C)nc4c5c(C)cc(C)nc5nn34)CC2)cc1,80%,83.5% (inactive),80% (inactive),94.2% (inactive),88.8% (inactive),-3.18% (inactive),92%,88.8%,-2.5% (inactive),-4.36% (inactive)
O=C(c1cc2cc(Cl)cc(Cl)c2oc1=O)N1CCOCC1,76%,82.5% (inactive),76% (inactive),96% (inactive),88.4% (inactive),0.725% (inactive),87.7%,88.4%,-6.35% (inactive),3.44% (inactive)
CC1CN(C(=O)CSc2nnc(-c3ccncc3)n2-c2ccccc2)CC(C)O1 (stereo not given),101%,112% (inactive),101% (inactive),103% (inactive),97.6% (inactive),-5% (inactive),103%,97.6%,-1.08% (inactive),0.32% (inactive)
O=C(CSc1nc2ccccc2n1CC(=O)N1CCCC1)Nc1nccs1,106%,93% (inactive),106% (inactive),98.4% (inactive),95.3% (inactive),16.4% (inactive),78.9%,95.3%,-0.92% (inactive),-6.73% (inactive)
O=S(=O)(c1ccc2nc(Cc3cccc(C(F)(F)F)c3)[nH]c2c1)N1CCOCC1,104%,91% (inactive),104% (inactive),67.9% (inactive),82.9% (inactive),3.53% (inactive),79.4%,82.9%,-1.69% (inactive),-0.16% (inactive)
Cc1noc(C)c1CSc1nnc(-c2ccncc2)n1-c1cccc(Cl)c1C,81.5%,93.5% (inactive),81.5% (inactive),81% (inactive),88.4% (inactive),2.37% (inactive),86%,88.4%,-3.42% (inactive),-8.25% (inactive)
CCOCCCNC(=O)C1CCN(C(=O)Nc2ccc(Cl)cc2)CC1,103%,92.5% (inactive),103% (inactive),94.7% (inactive),102% (inactive),10.9% (inactive),90.8%,102%,-5% (inactive),-1% (inactive)
COc1cc(C2C(C#N)=C(N)OC3=C2C(=O)CCC3)ccc1OC(=O)N1CCOCC1 (stereo not given),132%,91.5% (inactive),132% (inactive),93% (inactive),87.3% (inactive),3.67% (inactive),83.6%,87.3%,-5.87% (inactive),-0.66% (inactive)
O=C(NCc1cccnc1)c1ccccc1Br,110%,98.5% (inactive),110% (inactive),115% (inactive),95.1% (inactive),0.945% (inactive),94.2%,95.1%,-5.87% (inactive),-2.42% (inactive)
Cn1c(CN2CCOCC2)nc2cc(NC(=O)c3ccccc3Cl)ccc21,102%,103% (inactive),102% (inactive),92% (inactive),97.1% (inactive),-2.36% (inactive),99.5%,97.1%,-3.55% (inactive),-2.42% (inactive)
c1ccc(Cc2ccc(OCCn3cncn3)cc2)cc1,84%,108% (inactive),84% (inactive),98.6% (inactive),95% (inactive),14.6% (inactive),80.4%,95%,-3.92% (inactive),-7.38% (inactive)
COc1ccc(CCNC(=O)c2ccc(N3CCCC3=O)cc2)cc1OC,102%,108% (inactive),102% (inactive),103% (inactive),92.1% (inactive),12.3% (inactive),79.8%,92.1%,-5.84% (inactive),4.92% (inactive)
CCOC(=O)C1CCCN(c2c(N3CCN(c4ccccn4)CC3)c(=O)c2=O)C1 (stereo not given),86.5%,104% (inactive),86.5% (inactive),86.7% (inactive),102% (inactive),15% (inactive),86.5%,102%,0% (inactive),-2.46% (inactive)
